Results taken from article PMC3858840 (Journal of molecular biology, 2013).

Legend:
CaM (calmodulin) = assay: Direct interaction between moesin-FERM and CaM; format: binding; details: up to 10 µM moesin-FERM; 0.3 mM CaCl2; ex 340 nm
[1] = system: TMR-CLS/POPC/POPS liposome; format: binding, human; details: added alone, before moesin-FERM; 15% POPS/85% POPC; 0.3 mM CaCl2; 575 nm
Summary of the method: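 TMR-CLS was extruded (400-nm filter) into 15% POPS/85% POPC liposomes at 1:1000 peptide:lipid and diluted to about 5 nM in 50 mM Tris–HCl, 150 mM NaCl, 0.3 mM CaCl₂, pH 7.4. Additions carried 5 nM liposome. First 3 µM Ca/CaM, then moesin-FERM (400 nM, then 100 nM steps). TMR emission was recorded continuously at 575 nm (excitation 542 nm).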

B1: moesin-FERM: FERM domain of human moesin (residues 1–346), recombinant (protein)
chain: MPKTISVRVTTMDAELEFAIQPNTTGKQLFDQVVKTIGLREVWFFGLQYQDTKGFSTWLKLNKKVTAQDVRKESPLLFKFRAKFYPEDVSEELIQDITQRLFFLQVKEGILNDDIYCPPETAVLLASYAVQSKYGDFNKEVHKSGYLAGDKLLPQRVLEQHKLNKDQWEERIQVWHEEHRGMLREDAVLEYLKIAQDLEMYGVNYFSIKNKKGSELWLGVDALGLNIYEQNDRLTPKIGFPWSEIRNISFNDKKFVIKPIDKKAPDFVFYAPRLRINKRILALCMGNHELYMRRRKPDTIEVQQMKAQAREEKHQKQMERAMLENEKKKREMAEKEKEKIEREKEE
For B1, the “change in IAEDANS fluorescence emission of IAEDANS-CaM” value (CaM (calmodulin)) was “little change in the IAEDANS fluorescence emission” and the “change in TMR fluorescence of TMR-CLS/POPS liposome on addition” value [1] was “decrease of TMR fluorescence emission”.
